Casp6 inh = inhibitors of human caspase-6. P55212. purified caspase-6, Z-VEID-R110 cleavage fluorescence. inhibition, % at 12.5 µM. 0.53% of 350,000 active. AID 686996;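 active = mean inhibition across replicates at least about 35%, with every replicate also reaching that limit, limit read from the data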;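 note: 0% = median of neutral control wells and 100% = no fluorescence left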
NS3 helicase inh = inhibitors of Hepatitis C virus NS3 helicase. 0.56% of 290,000 active. NS3 helicase DNA unwinding, Cy5 molecular beacon fluorescence. AID 1800. inhibition, % at 10.9 µM;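 active = inhibition above the mean of all tested compounds plus 3 SD, set per campaign, cut at about 35% in these data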;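 note: 0% = DMSO wells and 100% = thioflavine S control wells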
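Material: hepatitis C virus NS3 helicase domain fragment enzyme; measured by: Cy5 fluorescence, 0 and 60 min reads; control set: DMSO and thioflavine S; incubation: 60 min unwinding reaction at 25 °C after ATP addition; read-out basis: % inhibition from 60/0 min fluorescence ratio, DMSO 0%, thioflavine S 100%; repeats: singlicate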
NSD2 inh = inhibitors of human histone methyltransferase NSD2; 0.54% of 310,000 active; O96028; NSD2 peptide methylation, AlphaScreen, 120 min; inhibition, % at 12.5 µM; in the data active = inhibition above about 50%
DNMT1 inh = DNMT1 (human) enzyme inhibition; inhibition (reported as % activation of signal), % at 10 µM; AID 588458; 0.83% of 360,000 active; P26358; DNMT1 molecular beacon, Hinp1I cleavage, fluorescence; in the data active = inhibition above about 50%
NS3 hel confirm = HCV NS3 helicase inhibition, confirmation assay. shares compounds with NS3 helicase inh. 31% of 1,600 active. inhibition, % at 10.9 µM. NS3 helicase DNA unwinding, Cy5 molecular beacon fluorescence;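 active = inhibition above the mean of all tested compounds plus 3 SD, cutoff set per campaign, cut at about 36% in these data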
FID counter trip = intercalator displacement, NS3 helicase counter-screen | shares compounds with NS3 helicase inh | DNA fluorescent intercalator displacement, fluorescence | inhibition, % at 7.9 µM | 4% of 1,600 active | AID 1945; in the data active = inhibition above about 37%;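 note: 0% = vehicle and 100% = reference compound; higher means more displacement of ethidium bromide from the DNA hairpin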
DNA FID DR = DNA intercalator displacement in dose response; IC50, µM; shares compounds with NS3 helicase inh; 120 tested, under 10 active; fluorescent intercalator displacement from DNA, fluorescence; AID 2172
Beacon interf DR = shows spectral interference in the DNMT1 beacon assay; shares compounds with DNMT1 inh; molecular beacon fluorescence, spectral interference counter-screen; IC50, µM; 200 tested, under 10 active
DNMT1 inh conf = DNMT1 inhibition confirmation, single concentration | shares compounds with DNMT1 inh | DNMT1 molecular beacon HinP1I cleavage, fluorescence | inhibition, % at 10 µM | 8% of 2,300 active | AID 602385;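 active = average inhibition of at least 30% in the single-concentration confirmation test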
Beacon interf = shows spectral interference in the DNMT1 beacon assay; shares compounds with DNMT1 inh; DNMT1 molecular beacon spectral interference counterscreen, fluorescence 485/520; activation (fluorescence interference), % at 10 µM; 1% of 2,300 active; AID 602387;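 active = activation of at least 30% at 10 µM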;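 note: DNMT1 catalytic domain with a HinP1I cleavage step and a FAM/dabcyl DNA beacon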
CASP1 counter = caspase-1 (human) inhibition counter-screen | shares compounds with Casp6 inh | purified caspase-1, Z-YVAD-R110 cleavage fluorescence | activity change, negative = inhibition, % at 35 µM | 100 tested, under 10 active | AID 743289;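 active = compounds lowering fluorescence whose fitted half-maximal concentration is no more than twice their top tested dose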
Alpha artifact = counter-screen for NSD2 inhibitors: AlphaScreen artifacts | shares compounds with NSD2 inh | AlphaScreen artifact counterscreen, preloaded methylated H4 peptide | AC35, µM (doses to about 10 µM), without a hit: top-dose activity change, negative = signal loss | 9.4% of 1,500 active | AID 1053174
* hit, by the source's call. Sampled rows, rich in hits. Any-hit rate of the full collection: about 1.5%. Unless noted, the rule behind the calls is not given here.

`Cc1ccc(-n2cccc2/C=C2/C(=N)N3C(=NC2=O)SN=C3S(C)(=O)=O)cc1Cl` gave NS3 helicase inh 49*, NSD2 inh 127*, DNMT1 inh 84*, NS3 hel confirm 64*, FID counter trip 11, Beacon interf DR >99, DNMT1 inh conf 37*, Beacon interf -3 and Alpha artifact -9%.
`C=CC[C@]12N=C(c3ccc(OCCCO)cc3)O[C@H]1c1ccccc1CN(Cc1ccccc1)C2=O` gave Casp6 inh 3.
Screening O=C(N[C@@H]1C/C=C\C[C@H](CC(=O)N(CCO)Cc2ccccc2)C(=O)NC[C@@H](c2ccccc2)OC1=O)OCC1c2ccccc2-c2ccccc21 returned Casp6 inh -3 and DNMT1 inh 37.
C[C@@H]1CCCCO[C@@H](CN(C)Cc2ccc3c(c2)OCO3)[C@H](C)CN([C@@H](C)CO)C(=O)c2cc(NC(=O)CCCN(C)C)ccc2O1 was read as Casp6 inh -32.
For Cc1ccc(N=C2NC(=O)/C(=C/C=C/c3ccco3)S2)cc1 the results were Casp6 inh 3, NS3 helicase inh 114*, NSD2 inh 0, DNMT1 inh 87*, NS3 hel confirm 9, FID counter trip 3, DNMT1 inh conf 2 and Beacon interf 4.
Screening Cc1noc(C)c1NC(=O)N(C)C[C@H]1OCCCC[C@H](C)Oc2ccc(NC(=O)CCC(F)(F)F)cc2C(=O)N([C@@H](C)CO)C[C@@H]1C returned Casp6 inh -7.
For C(=C\c1ccco1)/c1ccc2ccccc2n1 the results were Casp6 inh 3, NS3 helicase inh 42*, DNMT1 inh 80*, NS3 hel confirm 6, FID counter trip 7, DNMT1 inh conf 7 and Beacon interf 3.
`O=C(O)CC(C(=O)O)N1C(=O)/C(=C/C=C/c2ccco2)SC1=S` (stereo not drawn) gave Casp6 inh 81*, NS3 helicase inh 74*, NSD2 inh active, DNMT1 inh 79*, NS3 hel confirm 87*, FID counter trip -3 and Alpha artifact -20%.
C[C@@H]1CN([C@H](C)CO)C(=O)c2cc(C3=CCCC3)cnc2O[C@H]1CN(C)C(=O)C1CCOCC1 was read as Casp6 inh -3.
`CC(C)C#Cc1ccc([C@@H]2[C@@H](CO)N3CCCCN(C(=O)Nc4ccccc4)C[C@@H]23)cc1` gave Casp6 inh -1.
Screening O=c1[nH]n2c(=O)c3c([nH]c2c1N=Nc1cccc(C(F)(F)F)c1)CCCC3 returned NS3 helicase inh 64*, NSD2 inh 125*, DNMT1 inh 5, NS3 hel confirm 79*, FID counter trip 20 and Alpha artifact -8%.
C/C(CC(=O)N1CCCC1)=N\NC(=O)c1cc2ccccc2cc1O was read as Casp6 inh 39*, NS3 helicase inh 45*, NSD2 inh 70*, DNMT1 inh 2, NS3 hel confirm 5, FID counter trip -5 and CASP1 counter 13.
O=C(O)CC(C(=O)O)N1C(=O)/C(=C/c2ccc(-c3nc4ccccc4s3)o2)SC1=S (stereo not drawn) was read as NS3 helicase inh 67*, NSD2 inh 67*, DNMT1 inh 107*, NS3 hel confirm 67*, FID counter trip -2 and Alpha artifact -6%.
For COc1ccc(C(=O)OCC(=O)c2ccc(C3CCCCC3)cc2)cc1 the results were NS3 helicase inh -1, NSD2 inh -7 and DNMT1 inh 3.
For COc1ccc(OCC(=O)Nc2ccc(N3CCCCC3)cc2)cc1 the results were Casp6 inh 1, NS3 helicase inh -2, NSD2 inh 1 and DNMT1 inh -7.
Screening O=C(COC(=O)c1ccc([N+](=O)[O-])s1)Nc1ccc(Cl)cn1 returned Casp6 inh 6, NS3 helicase inh 3, NSD2 inh 11 and DNMT1 inh -4.
`COc1cc(/C=C2\SC(=O)N(CC(=O)Nc3ccc(C)cc3)C2=O)cc(Cl)c1OCC(=O)O` gave Casp6 inh -3, NS3 helicase inh 43*, NSD2 inh -3, DNMT1 inh 90*, NS3 hel confirm 62*, FID counter trip 19, DNMT1 inh conf 3 and Beacon interf 6.
For CC1CCCCC1NC(=O)COC(=O)c1c2c(nc3ccccc13)/C(=C/c1ccco1)CC2 (stereo not drawn) the results were Casp6 inh 11, NS3 helicase inh 47*, NSD2 inh 3, DNMT1 inh 95*, NS3 hel confirm 97*, FID counter trip 1, DNA FID DR >79, DNMT1 inh conf 3 and Beacon interf -7.
Screening COCC#Cc1cnc2c(c1)C(=O)N([C@@H](C)CO)C[C@H](C)[C@@H](CN(C)Cc1ccc3c(c1)OCO3)O2 returned Casp6 inh 8.
`CC(C)NC(=O)N[C@@H]1C=C[C@@H](CC(=O)O)O[C@H]1CO` gave Casp6 inh -1.
Screening O=C(NCc1ccco1)c1nn2c(C(F)(F)F)cc(-c3cccs3)nc2c1Br returned NS3 helicase inh 16, NSD2 inh 2 and DNMT1 inh 8.
For COc1cc(OC)c(-c2c3cc(O)c(=O)cc-3oc3cc(O)c(O)cc23)cc1OC the results were Casp6 inh 64*, NS3 helicase inh 51*, NSD2 inh 143*, DNMT1 inh 17, NS3 hel confirm 86*, FID counter trip -167 and Alpha artifact 0.85µM*.
Screening CNC(=O)C[C@@H]1CC[C@H]2[C@@H](COC[C@@H](O)CN2Cc2ccc(C(F)(F)F)cc2)O1 returned Casp6 inh 5.
N=C1/C(=C/c2coc3ccccc3c2=O)C(=O)N=C2SC(c3ccco3)=NN12 was read as NS3 helicase inh 54*, NSD2 inh 84*, DNMT1 inh 65*, NS3 hel confirm 50*, FID counter trip 50*, Beacon interf DR >99, DNMT1 inh conf 16, Beacon interf -12 and Alpha artifact -3%.
